Screening results from PubChem BioAssay.
Most compounds without a hit are left out; they make up all but 1.9% or so of the library.
FGF22 binding – shifts melting point of recombinant human FGF22; Q9HCT0; recombinant FGF22 thermal shift, SYPRO orange fluorescence; percent of sucrose octasulfate shift, DMSO zero; activity (Tm shift, normalised), % at 9.99 µM; 1.5% of 340,000 active;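 active means mean Tm shift, scaled 0 neutral to 100 positive control, at about 1.3% or above, every replicate too, limit read from the data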
Target sequence (Q9HCT0 whole entry, looked up): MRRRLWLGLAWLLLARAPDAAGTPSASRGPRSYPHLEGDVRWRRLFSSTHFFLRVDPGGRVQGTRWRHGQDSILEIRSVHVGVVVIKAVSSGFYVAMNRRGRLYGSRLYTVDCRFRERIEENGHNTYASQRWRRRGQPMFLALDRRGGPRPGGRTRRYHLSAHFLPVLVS
ARFGAP1 inhibitor – inhibits rat ARF GTPase activating protein 1. Arfgap1-stimulated ARF1 GTP hydrolysis, GDP FP detection. inhibition, % at 16.5 µM. 0.26% of 360,000 active. AID 651572;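 active means inhibition above a per-plate limit, mean inhibition of low control wells plus 3 SD, cut at about 25% in these data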;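 further: 0% = DMSO wells with enzyme and 100% = wells lacking Arfgap1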
Target sequence (Q62848 1-136 limits assumed): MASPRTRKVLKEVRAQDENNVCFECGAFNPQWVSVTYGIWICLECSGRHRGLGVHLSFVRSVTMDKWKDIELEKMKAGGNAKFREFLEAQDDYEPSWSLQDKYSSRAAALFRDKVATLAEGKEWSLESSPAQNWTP
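system = rat Arfgap1 catalytic domain, aa 1-136 | technique = FP, GDP Alexa 633 tracer displaced from anti-GDP antibody, 620/688 nm | compound = one concentration, 16.5 µM, DMSO 1.26% | medium = HEPES-based buffer, pH 7.5 | timing = compound-enzyme preincubation 20 min, reaction 120 min, detection 60 min, 25 °C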
Rtt109 HAT inh – blocks Candida albicans Rtt109/Vps75 acetyltransferase activity. 0.16% of 330,000 active. purified Rtt109/Vps75, ThioGlo CoA-SH fluorescence, 4 h. AID 540336. inhibition, % at 34.9 µM;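 active means inhibition of at least 50% in every replicate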
Target sequence (Q5AAJ8 whole entry, looked up): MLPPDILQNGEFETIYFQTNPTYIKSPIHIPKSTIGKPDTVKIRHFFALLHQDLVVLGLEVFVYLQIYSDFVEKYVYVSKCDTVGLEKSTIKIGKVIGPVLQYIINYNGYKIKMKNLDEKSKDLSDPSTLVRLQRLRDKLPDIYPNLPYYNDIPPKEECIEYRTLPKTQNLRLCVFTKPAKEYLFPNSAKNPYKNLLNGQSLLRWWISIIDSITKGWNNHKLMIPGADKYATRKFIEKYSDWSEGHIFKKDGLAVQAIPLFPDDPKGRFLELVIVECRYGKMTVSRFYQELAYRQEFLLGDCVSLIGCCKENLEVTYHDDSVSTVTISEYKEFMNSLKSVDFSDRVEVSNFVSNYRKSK
ASAP1 inh – inhibitors of human ASAP1 ArfGAP activity; ASAP1-stimulated ARF1 GTP hydrolysis, GDP FP detection; inhibition, % at 16.5 µM; 0.19% of 360,000 active; AID 624377; in the data active means inhibition above about 25%;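 further: 0% = vehicle with enzyme and substrate and 100% = no enzyme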
Efflux pump mplx – blocks antifungal efflux pumps in multiplex yeast assay; S. cerevisiae Candida pump triplex, Nile Red efflux; inhibition, % at 10 µM; 0.44% of 330,000 active;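 active means plate passing quality check with inhibition over a set limit, or well fluorescence over plate mean plus 4 SD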;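 further: Nile Red retained in pooled yeast measured as flow cytometry median fluorescence; 0% = buffer negative control and 100% = Enniatin B positive control; higher means more Nile Red kept so more efflux inhibition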
ARFGAP1 inh conf – confirmation of rat ARFGAP1 inhibitors. shares compounds with ARFGAP1 inhibitor. ARFGAP1-stimulated ARF1 GTP hydrolysis, GDP tracer FP. inhibition, % at 16.5 µM. 30% of 890 active;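 active means average inhibition over triplicates above the hit cutoff set in the earlier primary screen, cut at about 25% in these data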;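 further: 0% = Arfgap1 plus ARF1-GTP with DMSO and 100% = wells lacking Arfgap1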
Numbers without * were called inactive; / = no result shown.

SMILES	FGF22 binding	ARFGAP1 inhibitor	Rtt109 HAT inh	ASAP1 inh	Efflux pump mplx	ARFGAP1 inh conf
C[C@@H]1CN([C@@H](C)CO)C(=O)c2cccc(NS(=O)(=O)c3ccc(Cl)cc3)c2O[C@H]1CN(C)Cc1ccc(C(=O)Nc2ccccc2N)cc1	-0.7	/	/	/	/	/
CCC(=O)N1CCc2cc(S(=O)(=O)N3CCc4ccccc43)ccc21	/	13.1	-7.6	-6.0	-0.1	/
COc1ccc([N+](=O)[O-])cc1/C=N/NC(=O)c1nonc1N	0.3	9.0	-25.6	7.6	0.1	/
CCN(CC)S(=O)(=O)c1cccc(NC(=O)COC(=O)CCc2nc3ccccc3s2)c1	0.3	/	-7.5	/	0.1	/
CCn1c(CNC(=O)c2cccs2)nnc1SCC(=O)Nc1cc(Cl)ccc1C	/	-1.2	7.4	-0.7	-0.1	/
Cc1ccc(S(=O)(=O)N(Cc2ccccc2F)C(=O)N2CCN(C)CC2)cc1	-0.1	28.7*	-13.8	-3.2	0.0	6.1
O=C(N/N=C/c1ccc2c(c1)OCO2)c1ccc2c(c1)OCO2	0.0	15.9	0.7	4.5	-0.5	/
CCC(=O)N1CCC2(CC1)Oc1ccc(F)cc1C(=O)C21CC(c2ccc(Cl)cc2)=NO1 (stereo unspecified)	-0.1	2.6	-0.7	-7.9	0.2	/
O=C(NCc1ccc2c(c1)OCO2)Nc1ccc(F)cc1	0.0	8.8	-6.4	6.0	-1.3	/
CC(=O)c1ccc(NC(=O)COC(=O)c2c3c(nc4ccccc24)/C(=C\c2cccs2)CCC3)cc1	0.1	32.0*	-14.4	23.2	0.0	19.5
O=C(N/N=C/C=C\c1ccccc1[N+](=O)[O-])c1cc(-c2ccc3ccccc3c2)n[nH]1	-0.3	30.0*	/	-1.8	/	22.4
O=C(O)c1ccc(CSc2nc3ccccc3[nH]2)cc1	-0.3	29.3*	5.5	-16.0	-0.1	-3.0
CC(=O)c1cccc(NC(=O)CN(C)Cc2ccc(OC(F)F)cc2)c1	0.2	42.0*	-2.0	-10.2	0.0	-3.1
C[C@@H]1CCCCO[C@H](CN(C)S(=O)(=O)c2cccs2)[C@H](C)CN([C@@H](C)CO)C(=O)c2cc(NC(=O)NC3CCCCC3)ccc2O1	-0.3	24.9*	/	-3.2	/	3.9
O=C(Nc1ccc(CN2CCOCC2)cc1)c1ccc(-c2cccc(Cl)c2)o1	/	32.4*	-2.5	13.6	0.0	27.3*
COc1ccc(N2CCN(C(=O)c3ccc(C(C)(C)C)cc3)CC2)cc1	/	27.9*	15.0	4.3	-0.1	-3.8
COc1ccc(C=NNC(=O)NN=Cc2ccc(OC)c(OC)c2)cc1OC	0.2	37.8*	-0.9	6.4	/	55.3*
CCOc1ccc(CNC(=O)C(C)n2nc(C)c3c(C)n(-c4ccccc4)nc3c2=O)cc1 (stereo unspecified)	0.3	-2.3	3.0	-4.6	-0.2	/
CC(=O)OCC(=O)Nc1cc(S(=O)(=O)N2CCCCCC2)ccc1Cl	0.1	25.2*	-8.5	-1.8	0.0	-0.4
O=C(NCC(c1ccco1)N1CCN(c2ccc(F)cc2)CC1)OCc1ccccc1 (stereo unspecified)	0.0	-0.5	-4.0	6.3	0.4	/
COC(=O)N/N=C/c1ccc(OS(=O)(=O)c2ccc(C)cc2)c(OC)c1	/	37.2*	1.7	5.2	-0.1	-3.6
O=C(COC(=O)c1ccc(F)c(S(=O)(=O)N2CCOCC2)c1)NCc1ccc(F)cc1	-0.4	1.9	-0.4	9.5	-0.1	/
COc1ccc(C(=O)NCC(=O)OCC(=O)N2CCc3ccccc32)cc1	0.4	-14.5	-0.8	-11.8	0.0	/
CC1CCC(CN2C(Nc3ccccc3)=NC[C@@H]2Cc2ccccc2)CC1 (stereo partly specified)	0.0	28.2*	-4.3	2.1	0.3	-1.4
CCOc1ccc(C(=O)NCC(=O)OCC(=O)N2CCC(C)CC2)cc1	/	9.5	-5.9	-2.3	0.0	/
SMILES	FGF22 binding	ARFGAP1 inhibitor	Rtt109 HAT inh	ASAP1 inh	Efflux pump mplx	ARFGAP1 inh conf
Cc1nn(-c2ccccc2)c(N)c1N=Nc1cccc(S(=O)(=O)N2CCOCC2)c1	0.2	28.9*	-2.4	5.0	0.0	6.0
Cn1c(/C(C#N)=C/c2ccc(O)cc2)nc2ccccc21	0.0	24.9*	2.9	9.4	0.1	3.3
O=c1c2[nH]cnc2n(-c2cccc(F)c2)c(=O)n1Cc1ccccc1	0.0	24.6*	-16.4	0.6	-0.1	3.3
CC(C)(C)OC(=O)N1CCC[C@H]1C(=O)NCC1CCC(C(=O)O)CC1 (stereo partly specified)	/	26.3*	-0.3	5.0	-0.2	-0.6
OC[C@@H]1CN(Cc2ccc(F)cc2)C[C@H](n2cnc3c(Nc4ccccc4)ncnc32)O1	0.4	38.2*	/	-2.3	/	1.3
COC(=O)c1c(NC(=O)c2nn(C)cc2Cl)sc2c1CCCC2	/	3.7	-5.0	4.6	0.3	/
CN1C(=O)c2cc(NC(=O)c3ccc(Cl)cc3)ccc2OC[C@@H]2O[C@H](CC(=O)O)CC[C@H]21	0.1	/	/	/	/	/
CCOC(=O)[C@]12CCCC=C1N(Cc1ccc3c(c1)OCO3)C(=O)[C@H](CC(=O)NCC1CCCCC1)C2	0.0	8.1	/	7.8	/	/
CCCCCCCCN1C(=O)[C@H](CC(=O)NCc2ccccc2)C[C@@]2(C(=O)OCC)CCC=C12	-0.1	28.4*	/	7.0	/	4.1
C[C@@H]1CN([C@H](C)CO)S(=O)(=O)c2ccc(-c3ccc(F)cc3)cc2O[C@H]1CN(C)S(C)(=O)=O	0.0	/	/	/	/	/
CCn1c(CNC(=O)c2cccs2)nnc1SCC(=O)Nc1ccc(Cl)cc1	/	31.5*	-3.3	2.3	0.1	-3.4
Cc1cccc(Cn2c(Sc3nc(C)cs3)nc3c2c(=O)[nH]c(=O)n3C)c1	/	4.4	-1.7	7.7	-0.1	/
CCN(CC)S(=O)(=O)c1ccc2c(c1)oc(=O)n2CC(=O)N(C)C1CCCCC1	0.1	1.8	0.6	-3.8	0.0	/
O=C(C[C@H]1C[C@@H]2c3cc(NC(=O)C4CCC4)ccc3O[C@@H]2[C@H](CO)O1)NCc1ccncc1	0.3	/	/	/	/	/
COc1ccc2c(c1)C(=NO)c1cc(OC)ccc1-2	/	20.2	-7.4	10.3	-0.1	/
COc1cccc([C@@H]2CC=C(C(=O)O)[C@H](c3ccccc3)N2S(=O)(=O)c2ccc(C)cc2)c1	0.1	-18.0	-1.6	-2.8	-0.1	/
COc1ccc(-c2cc3ccccc3oc2=O)cc1NC(=O)c1cccnc1	/	33.6*	0.6	21.3	0.3	34.0*
O=C(CN1C(=O)NC2(CCc3ccccc32)C1=O)Nc1c(Cl)cccc1Cl (stereo unspecified)	0.0	5.6	-0.5	2.3	0.1	/
COc1ccc(NC(=O)N(C)C[C@H]2OCCCC[C@@H](C)Oc3ccc(NS(C)(=O)=O)cc3C(=O)N([C@@H](C)CO)C[C@@H]2C)cc1	0.5	/	/	/	/	/
C=CCOC(=O)c1ccc(N2CCN(c3ccccc3)CC2)nc1	0.0	40.3*	/	12.1	0.2	-0.7
Cc1sc2ncnc(SCC(=O)Nc3cccc(S(N)(=O)=O)c3)c2c1C	-0.1	27.4*	-3.9	-1.3	0.3	1.7
